Series [1] can be described thus: Cytotoxicity against human HepG2.2.15 cells. It counts as cell-based, HepG2 2.2.15.
Series [2] concerns Hepatitis B virus. As to the kind of experiment: Antiviral activity against Hepatitis B virus infected in human HepG2.2.15 cells assessed as inhibition of viral replication after 7 days by RT-PCR analysis. It counts as functional, organism-based. The settings on record: for IC50: HepG2.2.15, 168 h.
The target of series [3] is Core antigen (Hepatitis B virus) (UniProt Q03732). In words: Inhibition of GFP-fused Hepatitis B Virus capsid expressed in HEK293T cells at 50 uM after 48 hrs relative to control. The series is classed as cell-based. Summed up:
(§1)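 BiFC assay: HBc fused to Venus fragments VN (1–154) and VC (155–239) were co-transfected into 293T cells, then compounds were added. The dose series used 0, 0.5, 5 and 50 μM; SAR used 50 μM as percent inhibition. After 48 h, reconstituted fluorescence was read as mean fluorescent intensity on a plate reader, with fluorescence microscopy images.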

Series [4] can be described thus: Renal toxicity in BALB/c mouse assessed as effect on CRE levels at 500 to 1000 mg/kg, ip measured on day 14. It counts as organism-based. The settings on record: in vivo. Summed up:
(§2)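 Male Balb/c mice, 5 animals, given a single intraperitoneal injection at 0, 500 or 1000 mg/kg. Body weight followed for two weeks. On day 14, blood was taken for hepatic and renal function (AST, ALT, BUN, creatinine). Heart, liver, lung, spleen and kidney were sectioned, HE-stained and examined.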

Series [5] in a line: Hepatic toxicity in BALB/c mouse assessed as effect on ALT levels at 500 to 1000 mg/kg, ip measured on day 14. It counts as organism-based. The settings on record: in vivo. In a few lines: as §2
A short description of series [6]: Renal toxicity in BALB/c mouse assessed as effect on BUN levels at 500 to 1000 mg/kg, ip measured on day 14. The series is classed as organism-based. The settings on record: in vivo. In a few lines: as §2
Series [7] has as its target Core antigen (Hepatitis B virus) (UniProt Q03732). As to the kind of experiment: Inhibition of dimerization of HA-tagged Hepatitis B Virus capsid (HBVcAg-C155-239) expressed in HEK293T cells at 50 to 100 uM after 48 hrs by co-immunoprecipitation assay. It counts as cell-based. Summed up: (§3)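 HEK293T cells were co-transfected with HBc-VN-HA and HBc-VC-FLAG, then treated with DMSO or compound. After 48 h, lysates were co-immunoprecipitated with anti-HA beads and analysed by immunoblot.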

Series [8] is described as follows: Acute toxicity in BALB/c mouse assessed as effect on body weight at 500 to 1000 mg/kg, ip measured after 2 weeks. It counts as organism-based. The settings on record: in vivo, 336 h. Summed up: as §2
The target in series [9] is Core antigen (Hepatitis B virus) (UniProt Q03732). As to the kind of experiment: Inhibition of dimerization of HA-tagged Hepatitis B Virus capsid (HBVcAg-C155-239) expressed in HEK293T cells at 50 to 100 uM after 48 hrs by Western blot analysis. It counts as cell-based. In a few lines: (§4)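 HEK293T cells were transfected with HBc-VN-HA or HBc-VC-FLAG and treated with DMSO, 50 or 100 μM compound. After 48 h, lysates were western blotted with anti-HA, anti-FLAG and anti-GAPDH.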

Series [10] in a line: Acute toxicity in BALB/c mouse assessed as effect on spleen at 500 to 1000 mg/kg, ip measured on day 14 by hematoxylin and eosin staining based assay. It counts as organism-based. The settings on record: in vivo. In a few lines: as §2
For series [11], the target named is Core antigen (Hepatitis B virus) (UniProt Q03732). As to the kind of experiment: Inhibition of GFP-fused Hepatitis B Virus capsid (HBVcAg-VFP-C155-239) expressed in HEK293T cells assessed as reduction in capsid assembly after 48 hrs by fluorescence microscopic analysis. It counts as cell-based. In a few lines: as §1
Series [12] can be described thus: Acute toxicity in BALB/c mouse assessed as effect on kidney at 500 to 1000 mg/kg, ip measured on day 14 by hematoxylin and eosin staining based assay. It counts as organism-based. The settings on record: in vivo. In a few lines:
as §2

Series [13] deals with Hepatitis B virus. In words: Antiviral activity against Hepatitis B virus infected in human […] assessed as reduction in viral DNA replication at 30 mg/kg dosed orthotopically every 3 days for 4 weeks by RT-PCR analysis. The series is classed as functional, organism-based.
Series [14] in a line: Acute toxicity in BALB/c mouse assessed as effect on lung at 500 to 1000 mg/kg, ip measured on day 14 by hematoxylin and eosin staining based assay. The series is classed as organism-based. The settings on record: in vivo. Summed up: as §2
For series [15], the target named is Core antigen (Hepatitis B virus) (UniProt Q03732). As to the kind of experiment: Inhibition of aggregation of HBV capsid (1 to 149 residues) expressed in Escherichia coli assessed as induction of abnormal capsid morphology at 0.2 to 50 uM by TEM analysis. In a few lines: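 His-tagged Cp149 was expressed in E. coli (IPTG 1 mM), Ni-affinity purified and kept in PBS. Cp149 (10 μM) in 50 mM HEPES pH 7.5 was preincubated 1 h with compound (0.2–50 μM) or DMSO. Assembly was started with NaCl to 50 mM and equilibrated 60 h at 23 °C. Grids were stained with 2% uranyl acetate and viewed by TEM.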

Series [16] has the same target. In words: Inhibition of dimerization of HA-tagged Hepatitis B Virus capsid (HBVcAg-N1-154) expressed in HEK293T cells at 50 to 100 uM after 48 hrs by co-immunoprecipitation assay. The series is classed as cell-based. In a few lines:
as §3

Series [17] has the same target. In words: Inhibition of GFP-fused Hepatitis B Virus capsid (HBVcAg-GFP-N1-154) expressed in HEK293T cells assessed as reduction in capsid assembly after 48 hrs by fluorescence microscopic analysis. The series is classed as cell-based. Summed up:
as §1

The nature of series [18]: Acute toxicity in BALB/c mouse assessed as effect on heart at 500 to 1000 mg/kg, ip measured on day 14 by hematoxylin and eosin staining based assay. It counts as organism-based. The settings on record: in vivo. Summed up: as §2
In series [19] the test system is Hepatitis B virus. In words: Antiviral activity against Hepatitis B virus infected in BALB/c mouse injected with replication-competent HBV DNA plasmid HBV-1.2mer assessed as reduction in HBsAg replication at 30 mg/kg, iv measured after 2 weeks by ELISA. The series is classed as functional, organism-based. In a few lines:
(§5)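 BALB/c transgenic mice carrying the replication-competent HBV-1.2mer plasmid were bled at day 0 for HBV DNA copies and randomly split into two groups of 3 males. Each group got 30 mg/kg compound or DMSO by tail vein, every 2 days, for 2 weeks. Blood was then collected. HBV DNA was measured by real-time PCR and HBsAg by ELISA.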

Series [20] can be described thus: Acute toxicity in BALB/c mouse assessed as effect on liver at 500 to 1000 mg/kg, ip measured on day 14 by hematoxylin and eosin staining based assay. It counts as organism-based. The settings on record: in vivo. Summed up: as §2
Series [21] has as its system Hepatitis B virus. As to the kind of experiment: Antiviral activity against Hepatitis B virus infected in BALB/c mouse injected with replication-competent HBV DNA plasmid HBV-1.2mer assessed as reduction in viral DNA replication at 30 mg/kg, iv measured after 2 weeks by RT-PCR analysis. The series is classed as functional, organism-based. In a few lines:
as §5

Series [22] is described as follows: Hepatic toxicity in BALB/c mouse assessed as effect on AST levels at 500 to 1000 mg/kg, ip measured on day 14. The series is classed as organism-based. The settings on record: in vivo. Summed up:
as §2

For series [23], the target named is Core antigen (Hepatitis B virus) (UniProt Q03732). In words: Inhibition of dimerization of HA-tagged Hepatitis B Virus capsid (HBVcAg-N1-154) expressed in HEK293T cells at 50 to 100 uM after 48 hrs by Western blot analysis. It counts as cell-based. In a few lines: as §4

Active and inactive are the calls of the source. The rule behind the calls is not given here.

Sequence of Core antigen (Hepatitis B virus) (Q03732 as listed by the source): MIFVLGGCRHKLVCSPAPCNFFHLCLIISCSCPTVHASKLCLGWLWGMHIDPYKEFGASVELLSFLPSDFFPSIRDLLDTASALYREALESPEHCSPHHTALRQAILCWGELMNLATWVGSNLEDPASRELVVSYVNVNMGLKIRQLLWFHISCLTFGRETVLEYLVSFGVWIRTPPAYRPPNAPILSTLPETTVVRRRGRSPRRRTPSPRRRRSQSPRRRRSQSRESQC

With `CC(C)(C)OC(=O)Nc1ncc(C(Oc2ccc3cc(Br)ccc3c2)c2ccc(Cl)cc2)s1` (stereo not drawn), the CC50 in series [1] was > 50 µM. In addition, in series [2], the concentration for half-maximal inhibition (IC50) turned out to be 2.27 µM. This molecule yielded an inhibition in series [3] of 55%.

As for `O=C(Nc1ncc(C(Oc2ccc3cc(Br)ccc3c2)c2ccc(Cl)cc2)s1)c1ccc(F)cc1Br` (stereo not drawn), the CC50 in [1] is > 50 µM. Moreover, in series [2], the concentration for half-maximal inhibition (IC50) stood at 3.55 µM. In series [3], this molecule yielded an inhibition of 65%.

As to `O=C(Nc1ncc(Cc2ccc(Cl)cc2)s1)c1cccs1`, in [1], the CC50 is > 50 µM. Besides, the IC50 in series [2] worked out at 3.62 µM. In series [3], this molecule displayed an inhibition of 59%.

Consider `O=S(=O)(Nc1ncc(C(Oc2ccc3cc(Br)ccc3c2)c2ccc(Cl)cc2)s1)c1ccccc1` (stereo not drawn), for which, in series [1], the CC50 was > 50 µM. In addition, the half-inhibitory concentration (IC50) in series [2] came out at 2.32 µM. Moreover, in series [3], the inhibition is 63%.

`CCOC(=O)C1=C(CN2CCOCC2)NC(c2nccs2)=NC1c1ccc(F)cc1Br` (stereo not drawn): the Activity result in series [2] is “Dose-dependent effect”.

With `COc1ccc(C(=O)Nc2ncc(C(Oc3ccc4cc(Br)ccc4c3)c3ccc(F)cc3)s2)cc1` (stereo not drawn), the CC50 in series [1] is > 50 µM. This molecule yielded an inhibition in series [3] of 76%.

In the case of `CCCCCC(=O)Nc1ncc(C(Oc2ccc3cc(Br)ccc3c2)c2ccc(Cl)cc2)s1` (stereo not drawn), the CC50 in series [1] is > 50 µM. Further, the inhibition result in series [3] is “inactive”.

Turning to `CC(C)(C)OC(=O)Nc1ncc(C(Oc2ccc(Br)cc2)c2ccc(Cl)cc2)s1` (stereo not drawn), the half-maximal cytotoxic concentration (CC50) in series [1] was > 50 µM. In addition, the inhibition result in [3] was “inactive”.

Regarding `O=C(Nc1ncc(Cc2ccc(F)cc2)s1)c1cccs1`, in series [1], the CC50 was > 500 µM. Besides, the IC50 in series [2] was 6.15 µM.

With `O=C(Nc1ncc(C(Oc2ccc3cc(Br)ccc3c2)c2ccc(Cl)cc2)s1)c1ccc(Br)cc1` (stereo not drawn), the CC50 in [1] is > 50 µM. Also, the inhibition entry in series [3] was “inactive”.

Take `CC(C)(C)OC(=O)Nc1ncc(C(Oc2cccc(C#N)c2)c2ccc(Cl)cc2)s1` (stereo not drawn): the CC50 in [1] was > 50 µM. The inhibition entry in series [3] is “inactive”.

Take `Cc1ccc(S(=O)(=O)Nc2ncc(C(Oc3ccc4cc(Br)ccc4c3)c3ccc(Cl)cc3)s2)c2ccccc12` (stereo not drawn): in [1], the CC50 was > 50 µM. Besides, the inhibition entry in series [3] is “inactive”.

Regarding `COc1ccc(C(=O)Nc2ncc(C(Oc3ccc4cc(Br)ccc4c3)c3ccc(Cl)cc3)s2)cc1` (stereo not drawn), the CC50 in series [1] is > 50 µM. Also, the half-maximal inhibitory concentration (IC50) in series [2] is 1.45 µM. Further, the inhibition in [3] is 54%.

Take `O=C(Nc1ncc(Cc2ccc(Br)cc2)s1)c1cccs1`: in series [1], the cytotoxic concentration (CC50) is > 50 µM. Moreover, the inhibition result in series [3] is “inactive”.

`COc1ccc(C(=O)Nc2ncc(C(Nc3cccc4ccccc34)c3ccc(Cl)cc3)s2)cc1` (stereo not drawn): the CC50 in series [1] was > 50 µM. In addition, in [2], the half-maximal inhibitory concentration (IC50) is 6.85 µM. Also, in series [3], the inhibition was found to be 69%.

Regarding `Cc1cc(C(C)C)ccc1OC(c1ccc(Cl)cc1)c1cnc(NC(=O)OC(C)(C)C)s1` (stereo not drawn), the CC50 in series [1] was > 50 µM. Besides, the inhibition result in [3] is “inactive”.

For the molecule `O=C(Nc1ncc(Cc2ccc(F)cc2)s1)C1CCCCC1`, the CC50 in [1] was > 50 µM. Moreover, the inhibition entry in [3] was “inactive”.

On to `O=S(=O)(Nc1ncc(C(Oc2ccc3cc(Br)ccc3c2)c2ccc(Cl)cc2)s1)c1cccc2cccnc12` (stereo not drawn), for which the Activity result in series [4], in [5], in series [6], in series [8], in series [10] and in series [12] was “Non-Toxic” each time. Also, the Activity entry in [14], in [18], in [20] and in series [22] was “Non-Toxic” in each case. For the same molecule, the inhibition entry in series [7], in series [9], in [15], in series [16] and in series [23] was “Active” throughout. The inhibition entry in [11] is “Dose-dependent effect”; in series [17], “Dose-dependent effect”; in series [2], “Dose-dependent effect”; in [3] it was 63%. The result in [13], in series [19] and in series [21] was Active. In [1], the CC50 was > 50 µM. Moreover, in series [2], the 50% inhibitory concentration (IC50) was determined as 0.183 µM.
